From ChEMBL document CHEMBL4014326, “Discovery of an Orally Bioavailable Benzimidazole Diacylglycerol Acyltransferase 1 (DGAT1) Inhibitor That Suppresses Body Weight Gain in Diet-Induced Obese Dogs and Postprandial Triglycerides in Humans” (J Med Chem, 2017)

What was measured:
[1] = biological target: T1, Diacylglycerol O-acyltransferase 1 (Homo sapiens, UniProt O75907); test: Inhibition of recombinant human His6-tagged DGAT1 expressed in Sf9 insect cell membranes assessed as inhibition of triglyceride formation using diolein/oleyl-CoA as substrate after 30 mins by LC/MS/MS analysis
T1 sequence (O75907 whole entry): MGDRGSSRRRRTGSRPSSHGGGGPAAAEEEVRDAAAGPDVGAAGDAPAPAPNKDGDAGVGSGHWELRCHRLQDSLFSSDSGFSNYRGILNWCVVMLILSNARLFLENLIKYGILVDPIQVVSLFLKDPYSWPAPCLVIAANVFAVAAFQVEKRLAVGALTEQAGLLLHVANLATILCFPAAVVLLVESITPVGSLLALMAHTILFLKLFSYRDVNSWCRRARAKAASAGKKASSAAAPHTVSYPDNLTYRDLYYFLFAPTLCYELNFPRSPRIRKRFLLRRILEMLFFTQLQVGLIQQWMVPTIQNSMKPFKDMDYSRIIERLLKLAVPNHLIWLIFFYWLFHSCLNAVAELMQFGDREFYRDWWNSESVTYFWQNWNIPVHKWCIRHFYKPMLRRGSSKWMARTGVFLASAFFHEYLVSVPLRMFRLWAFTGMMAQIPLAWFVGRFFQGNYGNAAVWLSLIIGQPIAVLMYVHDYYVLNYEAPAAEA

[2] = Permeability across apical to basolateral side in human Caco2 cells; type: ADME, cell-based; conditions: Caco-2, read-out: permeability
How it was run: (§1)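 Caco-2 monolayer permeability was measured in the A-B and B-A directions, and the efflux ratio was taken as B-A/A-B.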

[3] = Permeability across basolateral to apical side in human Caco2 cells; type: ADME, cell-based; conditions: Caco-2, read-out: permeability; how it was run: as §1
[4] = Efflux ratio of permeability across basolateral to apical side over apical to basolateral side in human Caco2 cells; type: ADME, cell-based; conditions: Caco-2; how it was run: as §1
[5] = test system: Salmonella typhimurium; test: Genotoxicity in histidine depleted Salmonella typhimurium TA98 assessed as increase in reverting mutations up to 1000 ug in presence of S9 metabolic activation by Ames test; type: toxicity; conditions: salmonella enterica subsp. enterica serovar typhimurium
[6] = test system: Salmonella typhimurium; test: Genotoxicity in histidine depleted Salmonella typhimurium TA100 assessed as increase in reverting mutations up to 1000 ug in presence of S9 metabolic activation by Ames test; type: toxicity; conditions: salmonella enterica subsp. enterica serovar typhimurium
[7] = test system: Salmonella typhimurium; test: Genotoxicity in histidine depleted Salmonella typhimurium TA98 assessed as increase in reverting mutations up to 1000 ug in absence of S9 metabolic activation by Ames test; type: toxicity; conditions: salmonella enterica subsp. enterica serovar typhimurium
[8] = Clearance in Sprague-Dawley rat at 1 mg/kg, iv by LC/MS/MS analysis; type: ADME, organism-based; conditions: in vivo
How it was run: (§2)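 Male Sprague-Dawley rats, 200-300 g, dosed iv (n = 2) or po (n = 3) as solutions in NMP/PG or PEG400/ETPGS vehicles. Blood was taken from a jugular vein catheter at 0.083 (iv only), 0.25, 0.5, 1, 2, 4, 6 and 8 h into EDTA tubes, and plasma was analysed by LC-MS/MS. Values are means ± SD.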

[9] = Volume of distribution at steady state in Sprague-Dawley rat at 1 mg/kg, iv by LC/MS/MS analysis; type: ADME, organism-based; conditions: in vivo, read-out: Vdss; how it was run: as §2
[10] = Half life in Sprague-Dawley rat at 1 mg/kg, iv by LC/MS/MS analysis; type: ADME, organism-based; conditions: in vivo; how it was run: as §2
[11] = Cmax in Sprague-Dawley rat at 3 mg/kg, po by LC/MS/MS analysis; type: ADME, organism-based; design: dose 3 mg/kg, route oral; conditions: in vivo; how it was run: as §2
[12] = Tmax in Sprague-Dawley rat 3 mg/kg, po by LC/MS/MS analysis; type: ADME, organism-based; conditions: in vivo; how it was run: as §2
[13] = AUC (0 to 8 hrs) in Sprague-Dawley rat at 3 mg/kg, po by LC/MS/MS analysis; type: ADME, organism-based; design: dose 3 mg/kg, time < 8 hr, route oral; conditions: in vivo; how it was run: as §2
[14] = test system: Homo sapiens; test: Toxicity in human assessed as diarrhea at 150 mg, po as single oral dose; type: organism-based; conditions: in vivo
[15] = test system: Homo sapiens; test: Toxicity in human assessed as nausea at 150 mg, po as single oral dose; type: organism-based; conditions: in vivo
[16] = Drug metabolism in rat hepatocytes assessed as [3H]-(2S,3S,4S,5R,6S)-3,4,5-trihydroxy-6-(3-(4-(6-(5-(4-methoxyphenyl)-1,3,4-oxadiazol-2-yl)-1H-benzo[d]imidazol-2-yl)-3,5-dimethylphenyl)-2,2-dimethylpropanoyloxy)tetrahydro-2H-pyran-2-carboxylic acid formation at 12.5 uM after 18 hrs; type: ADME, cell-based, Hepatocyte
How it was run: (§3)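 [3H]-labelled compound (12.5 µM) was incubated for 18 h with rat, dog, monkey or human hepatocytes, and metabolites were profiled.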

[17] = Drug metabolism in dog hepatocytes assessed as [3H]-(2S,3S,4S,5R,6S)-3,4,5-trihydroxy-6-(3-(4-(6-(5-(4-methoxyphenyl)-1,3,4-oxadiazol-2-yl)-1H-benzo[d]imidazol-2-yl)-3,5-dimethylphenyl)-2,2-dimethylpropanoyloxy)tetrahydro-2H-pyran-2-carboxylic acid formation at 12.5 uM after 18 hrs; type: ADME, cell-based, Canis lupus familiaris, Hepatocyte; how it was run: as §3
[18] = Drug metabolism in monkey hepatocytes assessed as [3H]-(2S,3S,4S,5R,6S)-3,4,5-trihydroxy-6-(3-(4-(6-(5-(4-methoxyphenyl)-1,3,4-oxadiazol-2-yl)-1H-benzo[d]imidazol-2-yl)-3,5-dimethylphenyl)-2,2-dimethylpropanoyloxy)tetrahydro-2H-pyran-2-carboxylic acid formation at 12.5 uM after 18 hrs; type: ADME, cell-based, Macaca mulatta, Hepatocyte; conditions: rhesus monkey; how it was run: as §3
[19] = Drug metabolism in human hepatocytes assessed as [3H]-(2S,3S,4S,5R,6S)-3,4,5-trihydroxy-6-(3-(4-(6-(5-(4-methoxyphenyl)-1,3,4-oxadiazol-2-yl)-1H-benzo[d]imidazol-2-yl)-3,5-dimethylphenyl)-2,2-dimethylpropanoyloxy)tetrahydro-2H-pyran-2-carboxylic acid formation at 12.5 uM after 18 hrs; type: ADME, cell-based, Hepatocyte; how it was run: as §3
[20] = Drug metabolism in rat hepatocytes assessed as [3H]-3-(3,5-dimethyl-4-(6-(5-phenyl-1,3,4-oxadiazol-2-yl)-1H-benzo[d]imidazol-2-yl)phenyl)-2,2-dimethylpropanoic acid formation at 12.5 uM after 18 hrs; type: ADME, cell-based, Hepatocyte; how it was run: as §3
[21] = Drug metabolism in human hepatocytes assessed as [3H]-3-(3,5-dimethyl-4-(6-(5-phenyl-1,3,4-oxadiazol-2-yl)-1H-benzo[d]imidazol-2-yl)phenyl)-2,2-dimethylpropanoic acid formation at 12.5 uM after 18 hrs; type: ADME, cell-based, Hepatocyte; how it was run: as §3
[22] = biological target: T2, Diacylglycerol O-acyltransferase 2 (Homo sapiens, UniProt Q96PD7); test: Inhibition of DGAT2 (unknown origin)
T2 sequence (Q96PD7 whole entry): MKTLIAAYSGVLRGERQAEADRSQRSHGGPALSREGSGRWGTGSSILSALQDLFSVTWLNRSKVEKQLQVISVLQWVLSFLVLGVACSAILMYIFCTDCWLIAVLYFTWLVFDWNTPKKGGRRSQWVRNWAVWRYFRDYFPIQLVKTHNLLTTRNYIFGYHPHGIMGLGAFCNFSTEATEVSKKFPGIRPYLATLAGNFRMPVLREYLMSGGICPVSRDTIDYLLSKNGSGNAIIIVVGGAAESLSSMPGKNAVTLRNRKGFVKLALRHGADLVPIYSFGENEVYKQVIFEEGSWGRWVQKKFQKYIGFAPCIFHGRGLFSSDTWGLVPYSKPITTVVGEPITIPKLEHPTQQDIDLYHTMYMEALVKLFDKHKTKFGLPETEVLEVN

Work on `COc1ccc(-c2nnc(-c3ccc4nc(-c5c(C)cc(CC(C)(C)C(=O)O)cc5C)[nH]c4c3)o2)cc1` yielded an IC50 [1] of 17 nM, a Papp A→B [2] of 4.2 ×10⁻⁶ cm/s and a Papp B→A [3] of 10 ×10⁻⁶ cm/s. For the same molecule, the efflux ratio [4] was 2.4, the Activity [5] was “Non-Toxic” and the Activity [6] was “Non-Toxic”. The Activity [7] was “Non-Toxic”, the clearance [8] was 9.5 mL/min/kg and the Vd [9] was 0.6 L/kg. For the same molecule, the half-life [10] was 1.9 h, the Cmax [11] was 3.55 µM and the Tmax [12] was 1.2 h. The AUC(0-t) at 8 h [13] was 10.4 µM·h, the Activity [14] was “Toxic” and the Activity [15] was “Toxic”. The Drug metabolism [16] was “Metabolite_Detected”, the Drug metabolism [17] was “Metabolite_Detected” and the Drug metabolism [18] was “Metabolite_Detected”. For the same molecule, the Drug metabolism [19] was “Metabolite_Detected”, the Drug metabolism [20] was “Metabolite_Detected” and the Drug metabolism [21] was “Metabolite_Detected”. For the same molecule, the IC50 [22] was over 10000 nM.
